From ChEMBL document CHEMBL1641460, “Potent and selective thiophene urea-templated inhibitors of S6K” (Bioorg Med Chem Lett, 2011)
≈ marks a conversion by molar mass, not a printed value. One block for each compound: values may come before it.

Key:
[1] = target: T1, Ribosomal protein S6 kinase beta-1 (Homo sapiens, UniProt P23443); assay: Inhibition of S6K1
[2] = Half life in human hepatocytes at 1 uM by LC/MS/MS analysis; format: ADME, cell-based, Liver, Hepatocyte
In short: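 Stability measured in intact human hepatocytes, with remaining parent compound quantified by LC/MS/MS. Result expressed as half-life (T1/2) in minutes.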

[3] = target: CYP2D6 (Homo sapiens, UniProt P10635); assay: Inhibition of CYP2D6 at 3 uM by LC/MS/MS analysis; format: ADME
[4] = target: Voltage-gated inwardly rectifying potassium channel KCNH2 (Homo sapiens, UniProt Q12809); assay: Displacement of labeled dofetilide from human ERG
[5] = target: T1, Ribosomal protein S6 kinase beta-1; assay: Inhibition of S6K1 in ribosomal protein S6 by whole cell assay
[6] = target: CYP3A4 (Homo sapiens, UniProt P08684); assay: Inhibition of CYP3A4 at 3 uM by LC/MS/MS analysis; format: ADME
[7] = target: CYP2C9 (Homo sapiens, UniProt P11712); assay: Inhibition of CYP2C9 at 3 uM by LC/MS/MS analysis; format: ADME
[8] = target: T2, CYP1A2 (Homo sapiens, UniProt P05177); assay: Inhibition of CYP1A2 at 3 uM by LC/MS/MS analysis; format: ADME
T2 sequence (P05177 whole entry): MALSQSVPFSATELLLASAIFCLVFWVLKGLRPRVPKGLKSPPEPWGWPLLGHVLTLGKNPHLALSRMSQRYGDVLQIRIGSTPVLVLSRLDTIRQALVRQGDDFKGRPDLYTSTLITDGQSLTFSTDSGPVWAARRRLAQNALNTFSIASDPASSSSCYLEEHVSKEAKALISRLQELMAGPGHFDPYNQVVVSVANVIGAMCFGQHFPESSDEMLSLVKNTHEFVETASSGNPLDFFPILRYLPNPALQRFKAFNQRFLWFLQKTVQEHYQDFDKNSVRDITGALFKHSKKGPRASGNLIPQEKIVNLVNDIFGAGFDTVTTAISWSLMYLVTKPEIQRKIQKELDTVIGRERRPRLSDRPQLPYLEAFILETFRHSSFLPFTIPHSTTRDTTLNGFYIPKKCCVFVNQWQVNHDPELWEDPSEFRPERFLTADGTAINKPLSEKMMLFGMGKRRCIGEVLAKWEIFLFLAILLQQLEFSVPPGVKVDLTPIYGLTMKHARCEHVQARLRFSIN

[9] = Kinetic solubility of the compound in 50 mM phosphate buffer at pH 6.5; format: physicochemical
[10] = Half life in human liver microsomes at 1 uM by LC/MS/MS analysis; format: ADME, Microsome
In short: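 Test compound incubated with human liver microsomes to measure Phase I metabolic stability. Remaining compound quantified by LC/MS/MS, and stability reported as half-life (T1/2) in minutes.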

Chain of CYP2C9 (P11712 whole entry): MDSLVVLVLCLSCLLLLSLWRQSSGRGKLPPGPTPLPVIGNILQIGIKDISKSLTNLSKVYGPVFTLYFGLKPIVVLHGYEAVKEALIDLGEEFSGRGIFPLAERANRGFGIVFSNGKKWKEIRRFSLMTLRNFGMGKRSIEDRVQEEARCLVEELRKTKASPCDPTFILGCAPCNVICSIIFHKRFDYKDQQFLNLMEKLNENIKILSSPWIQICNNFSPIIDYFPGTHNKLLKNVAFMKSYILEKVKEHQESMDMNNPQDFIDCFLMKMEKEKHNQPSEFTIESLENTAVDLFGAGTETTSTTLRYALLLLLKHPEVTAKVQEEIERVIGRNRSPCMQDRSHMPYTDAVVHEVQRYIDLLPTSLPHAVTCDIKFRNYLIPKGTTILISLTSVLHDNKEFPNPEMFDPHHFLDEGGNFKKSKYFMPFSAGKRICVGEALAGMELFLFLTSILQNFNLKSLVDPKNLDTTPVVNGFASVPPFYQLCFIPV
Chain of CYP2D6 (P10635 whole entry): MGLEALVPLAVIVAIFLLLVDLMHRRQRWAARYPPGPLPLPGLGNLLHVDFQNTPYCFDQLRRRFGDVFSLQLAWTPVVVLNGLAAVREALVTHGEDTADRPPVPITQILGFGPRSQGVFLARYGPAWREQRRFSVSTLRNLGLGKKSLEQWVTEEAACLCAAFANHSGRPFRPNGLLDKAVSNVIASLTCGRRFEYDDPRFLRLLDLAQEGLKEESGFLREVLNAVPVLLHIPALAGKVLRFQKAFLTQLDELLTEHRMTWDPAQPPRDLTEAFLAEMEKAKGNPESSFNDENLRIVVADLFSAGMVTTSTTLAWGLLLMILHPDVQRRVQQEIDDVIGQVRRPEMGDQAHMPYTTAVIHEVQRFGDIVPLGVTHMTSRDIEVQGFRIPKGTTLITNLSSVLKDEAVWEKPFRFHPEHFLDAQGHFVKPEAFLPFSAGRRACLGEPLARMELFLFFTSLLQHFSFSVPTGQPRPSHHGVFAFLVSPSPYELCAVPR
Chain of Voltage-gated inwardly rectifying potassium channel KCNH2 (Q12809 whole entry): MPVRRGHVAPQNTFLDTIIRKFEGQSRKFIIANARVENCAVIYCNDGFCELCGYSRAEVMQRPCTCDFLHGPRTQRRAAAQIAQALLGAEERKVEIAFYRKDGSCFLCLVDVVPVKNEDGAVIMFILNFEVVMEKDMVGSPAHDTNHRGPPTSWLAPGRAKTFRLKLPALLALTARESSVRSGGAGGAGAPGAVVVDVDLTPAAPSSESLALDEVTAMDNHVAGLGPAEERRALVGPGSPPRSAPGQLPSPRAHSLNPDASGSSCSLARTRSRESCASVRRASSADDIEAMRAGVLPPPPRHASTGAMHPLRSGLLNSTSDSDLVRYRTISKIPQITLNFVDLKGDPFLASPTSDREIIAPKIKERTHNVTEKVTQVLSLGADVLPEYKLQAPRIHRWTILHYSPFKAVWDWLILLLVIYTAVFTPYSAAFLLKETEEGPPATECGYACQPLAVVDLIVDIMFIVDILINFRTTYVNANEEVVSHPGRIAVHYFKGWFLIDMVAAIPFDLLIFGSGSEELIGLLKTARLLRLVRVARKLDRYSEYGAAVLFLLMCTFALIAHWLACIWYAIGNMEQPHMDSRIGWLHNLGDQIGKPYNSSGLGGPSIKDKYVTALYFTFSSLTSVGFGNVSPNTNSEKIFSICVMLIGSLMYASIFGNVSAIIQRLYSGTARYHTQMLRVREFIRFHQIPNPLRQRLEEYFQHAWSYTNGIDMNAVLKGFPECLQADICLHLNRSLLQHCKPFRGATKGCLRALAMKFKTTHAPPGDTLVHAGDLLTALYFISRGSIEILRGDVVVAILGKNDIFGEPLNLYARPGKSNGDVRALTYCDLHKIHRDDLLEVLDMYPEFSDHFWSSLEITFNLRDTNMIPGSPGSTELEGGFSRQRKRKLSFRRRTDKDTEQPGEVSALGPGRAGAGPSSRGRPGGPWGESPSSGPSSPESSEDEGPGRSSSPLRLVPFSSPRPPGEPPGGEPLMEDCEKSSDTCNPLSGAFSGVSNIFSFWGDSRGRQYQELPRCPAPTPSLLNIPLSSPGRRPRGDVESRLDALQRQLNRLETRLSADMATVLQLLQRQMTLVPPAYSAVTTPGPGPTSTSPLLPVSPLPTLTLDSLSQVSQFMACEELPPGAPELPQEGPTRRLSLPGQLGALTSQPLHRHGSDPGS
T1 sequence (P23443 whole entry): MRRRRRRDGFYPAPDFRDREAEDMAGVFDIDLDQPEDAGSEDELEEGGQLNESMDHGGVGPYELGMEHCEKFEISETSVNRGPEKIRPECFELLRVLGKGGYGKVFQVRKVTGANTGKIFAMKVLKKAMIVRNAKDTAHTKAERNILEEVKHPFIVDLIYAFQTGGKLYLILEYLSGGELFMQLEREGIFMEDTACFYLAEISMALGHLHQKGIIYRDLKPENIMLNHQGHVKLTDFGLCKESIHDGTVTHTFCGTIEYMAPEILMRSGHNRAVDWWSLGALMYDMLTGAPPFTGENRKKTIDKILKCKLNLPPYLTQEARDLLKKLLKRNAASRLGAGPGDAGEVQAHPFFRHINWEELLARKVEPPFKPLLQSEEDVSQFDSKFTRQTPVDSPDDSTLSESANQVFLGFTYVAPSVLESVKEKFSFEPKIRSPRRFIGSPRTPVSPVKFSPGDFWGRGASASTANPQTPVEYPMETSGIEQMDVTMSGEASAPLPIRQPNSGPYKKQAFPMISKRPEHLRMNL
Chain of CYP3A4 (P08684 whole entry): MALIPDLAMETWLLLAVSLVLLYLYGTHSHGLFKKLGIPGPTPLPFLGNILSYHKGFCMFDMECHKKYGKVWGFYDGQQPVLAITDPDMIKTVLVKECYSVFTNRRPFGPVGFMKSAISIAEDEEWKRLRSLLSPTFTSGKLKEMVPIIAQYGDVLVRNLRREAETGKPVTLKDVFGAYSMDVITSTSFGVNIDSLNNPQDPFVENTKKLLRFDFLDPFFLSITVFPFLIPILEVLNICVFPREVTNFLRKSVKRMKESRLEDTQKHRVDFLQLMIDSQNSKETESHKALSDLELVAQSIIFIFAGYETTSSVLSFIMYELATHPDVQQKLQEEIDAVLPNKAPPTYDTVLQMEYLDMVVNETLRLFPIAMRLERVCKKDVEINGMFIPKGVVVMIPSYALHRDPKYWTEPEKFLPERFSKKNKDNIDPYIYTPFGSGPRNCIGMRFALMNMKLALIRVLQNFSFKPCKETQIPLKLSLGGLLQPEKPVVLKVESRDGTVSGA

Compound: CN(C)CCNC(=O)c1cc(C(C)(C)C)sc1NC(=O)Nc1ccc2[nH]ncc2c1
half-life at 1 µM [2]: 2.08 h
inhibition at 3 µM [3]: 7%
inhibition (INH) [4]: 28%
IC50 [5]: 521 nM
inhibition at 3 µM [6]: 0%
inhibition at 3 µM [7]: 0%
inhibition at 3 µM [8]: 18%
solubility kinetic [9]: 171 µg/mL (≈ 399 µM)
half-life at 1 µM [10]: 0.633 h
IC50 [1]: 15 nM

Compound: CC(C)(C)c1cc(C(=O)N2CCOCC2)c(NC(=O)Nc2ccc3[nH]ncc3c2)s1
IC50 [1]: 207 nM

Compound: CC(C)(C)c1cc(C(=O)N2CCS(=O)(=O)CC2)c(NC(=O)Nc2ccc(Oc3cccnc3)cc2)s1
IC50 [1]: 9000 nM

Compound: C[C@@H](O)c1cc(C(=O)NCCN(C)C)c(NC(=O)Nc2ccc3[nH]ncc3c2)s1
IC50 [1]: 196 nM

Compound: COc1ccccc1Oc1ccc(NC(=O)Nc2sc(C(C)(C)C)cc2C(=O)N2CCS(=O)(=O)CC2)cc1
IC50 [1]: > 20000 nM

Compound: CC(C)(C)c1cc(C(=O)N2CCS(=O)(=O)CC2)c(NC(=O)Nc2ccc(Oc3ccncc3)cc2)s1
IC50 [1]: > 20000 nM

Compound: COCCNC(=O)c1cc(C(C)(C)C)sc1NC(=O)Nc1ccc2[nH]ncc2c1
half-life at 1 µM [2]: 6.12 h
inhibition at 3 µM [3]: 0%
inhibition (INH) [4]: 0%
inhibition at 3 µM [6]: 2%
inhibition at 3 µM [7]: 14%
inhibition at 3 µM [8]: 45%
solubility kinetic [9]: 10 µg/mL (≈ 24.1 µM)
half-life at 1 µM [10]: > 2 h
IC50 [1]: 7 nM

Compound: CC(C)(C)c1cc(C(=O)N2CCS(=O)(=O)CC2)c(NC(=O)Nc2ccc3[nH]ncc3c2)s1
IC50 [1]: 34 nM

Compound: CC(C)(C)c1cc(C(=O)NC2CC2)c(NC(=O)Nc2ccc3[nH]ncc3c2)s1
half-life at 1 µM [2]: 2.3 h
inhibition at 3 µM [3]: 12%
inhibition (INH) [4]: 0%
IC50 [5]: 685 nM
inhibition at 3 µM [6]: 11%
inhibition at 3 µM [7]: 11%
inhibition at 3 µM [8]: 40%
solubility kinetic [9]: 10 µg/mL (≈ 25.2 µM)
half-life at 1 µM [10]: > 2 h
IC50 [1]: 10 nM

Second part, led by results:

IC50 [1]: 29 nM
Compound: CC(C)c1cc(C(=O)NCCN(C)C)c(NC(=O)Nc2ccc3[nH]ncc3c2)s1

IC50 [1]: 223 nM
Compound: Cc1cc(C(=O)NCCN(C)C)c(NC(=O)Nc2ccc3[nH]ncc3c2)s1

IC50 [1]: 4000 nM
Compound: Cc1c(O)cccc1NC(=O)Nc1sc(C(C)(C)C)cc1C(=O)N1CCS(=O)(=O)CC1

IC50 [1]: 201 nM
Compound: CC(C)(C)c1cc(C(=O)NCc2ccccc2)c(NC(=O)Nc2ccc3[nH]ncc3c2)s1

inhibition at 3 µM [3]: 20%
inhibition at 3 µM [6]: 4%
inhibition at 3 µM [7]: 52%
inhibition at 3 µM [8]: 36%
solubility kinetic [9]: 7 µg/mL (≈ 22.3 µM)
half-life at 1 µM [10]: 0.917 h
IC50 [1]: 19 nM
Compound: CC(C)(C)c1ccc(NC(=O)Nc2ccc3[nH]ncc3c2)s1
inhibition (INH) [4]: 0%

IC50 [1]: 62 nM
Compound: CCc1cc(C(=O)NCCN(C)C)c(NC(=O)Nc2ccc3[nH]ncc3c2)s1

IC50 [1]: > 20000 nM
Compound: CC(C)(C)c1cc(C(=O)N2CCS(=O)(=O)CC2)c(NC(=O)Nc2ccc(Oc3ccccc3F)cc2)s1

IC50 [1]: 70 nM
Compound: CN(C)CCNC(=O)c1cc(C2CC2)sc1NC(=O)Nc1ccc2[nH]ncc2c1

IC50 [1]: 1900 nM
Compound: CN(C)CCNC(=O)c1cc(-c2ccccc2)sc1NC(=O)Nc1ccc2[nH]ncc2c1

half-life at 1 µM [2]: 4.38 h
inhibition at 3 µM [3]: 9%
inhibition at 3 µM [6]: 0%
inhibition at 3 µM [7]: 30%
inhibition at 3 µM [8]: 52%
solubility kinetic [9]: 41 µg/mL (≈ 102 µM)
half-life at 1 µM [10]: > 2 h
IC50 [1]: 19 nM
Compound: CC(C)(C)c1cc(C(=O)NCCO)c(NC(=O)Nc2ccc3[nH]ncc3c2)s1
inhibition (INH) [4]: 0%

IC50 [1]: 191 nM
Compound: CC(C)(C)c1cc(C(=O)NCc2ccccc2F)c(NC(=O)Nc2ccc3[nH]ncc3c2)s1

IC50 [1]: > 20000 nM
Compound: CC(C)(C)c1cc(C(=O)N2CCS(=O)(=O)CC2)c(NC(=O)Nc2ccc3oc4cccnc4c3c2)s1

IC50 [1]: > 20000 nM
Compound: CC(C)(C)c1cc(C(=O)N2CCS(=O)(=O)CC2)c(NC(=O)Nc2ccc(Oc3ccccc3)cc2)s1

IC50 [1]: 379 nM
Compound: C[C@H](O)c1cc(C(=O)NCCN(C)C)c(NC(=O)Nc2ccc3[nH]ncc3c2)s1
